Test results taken from ChEMBL document CHEMBL4130477, “Metabolites from the Plant Endophytic Fungus Aspergillus sp. CPCC 400735 and Their Anti-HIV Activities” (J Nat Prod, 2017).
Calls of active or inactive are those of the source. No cut-off for these calls is given here.

Assays:
[1] = tested on: Human immunodeficiency virus 1; experiment: Antiviral activity against VSV-G pseudotyped HIV1 infected in human SupT1 cells at 100 uM after 48 hrs by luciferase reporter gene assay relative to control; assay type: functional; settings: for inhibition at 100 µM: Human immunodeficiency virus 1, SUP-T1, 48 h
Summary of the method: (§1)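 VSV-G pseudotyped HIV-1 (pNL-Luc-E plus pHIT/G) was made by […] (2 × 105), harvested at 48 h through a 0.45 μm filter, and quantified by p24 ELISA. […] Compounds were screened at 100 μM; IC50 was determined for those above 60% inhibition.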

[2] = tested on: Human immunodeficiency virus 1; experiment: Antiviral activity against VSV-G pseudotyped HIV1 infected in human SupT1 cells after 48 hrs by luciferase reporter gene assay; assay type: functional, organism-based; settings: Human immunodeficiency virus 1, SUP-T1, 48 h; summary of the method: as §1
[3] = Cytotoxicity against human SupT1 cells assessed as decrease in cell viability after 48 hrs by CCK-8 assay; assay type: cell-based, SUP-T1

Work on `C/C1=C\CC(=O)O[C@@]23C(=O)N[C@@H](Cc4ccccc4)[C@@H]2[C@H](C)[C@@]2(C)O[C@H]2[C@@H]3/C=C/C[C@H](C)C1=O` yielded an inhibition at 100 µM [1] of 81.5%, an IC50 [2] of 41.6 µM and a CC50 at 48 h [3] of 98.6 µM.

With `COC(=O)c1cc(O)cc(OC)c1Oc1c(Cl)c(C)c(Cl)c(O)c1C(=O)O` the inhibition [1] was “inactive”.

Work on `C/C(=C\CC/C(C)=C/C[C@]1(O)C(=O)c2c(O)cc(C)c3c(O)c(C)c(O)c(c23)C1=O)CC/C=C(/CC[C@@H](O)C(C)(C)O)C(=O)O` yielded an inhibition at 100 µM [1] of 48.1%.

Compound `C[C@H]1/C=C/OC(=O)O[C@@]23C(=O)N[C@@H](Cc4ccccc4)[C@@H]2[C@H](C)[C@@]2(C)OC2[C@@H]3/C=C/C[C@H](C)C1=O` (stereo partly drawn) has an inhibition at 100 µM [1] of 54.3%.

With `COC(=O)c1cc(O)cc(OC)c1Oc1cc(C)cc(O)c1C(=O)O` [ASTERRIC ACID] the inhibition at 100 µM [1] was 8.53%.

`Cc1c(O)c(O)c(O)c2c1COC2` gave an inhibition at 100 µM [1] of 90.8%, an IC50 [2] of 49.3 µM and a CC50 at 48 h [3] of 91.4 µM.

In the case of `COC(=O)[C@]1(Cc2ccc(O)cc2)OC(=O)C(OC)=C1c1ccc(O)cc1`, the inhibition at 100 µM [1] is reported as 68.7%, the IC50 [2] is reported as 74.8 µM and the CC50 at 48 h [3] is reported as > 100 µM.

In the case of `C/C(=C\CC/C(C)=C/C[C@]1(O)C(=O)c2c(O)cc(C)c3c(O)c(C)c(O)c(c23)C1=O)CC/C=C(\CO)CC[C@@H](O)C(C)(C)O`, the inhibition at 100 µM [1] is reported as 98.6%, the IC50 [2] is reported as 22.1 µM and the CC50 at 48 h [3] is reported as > 100 µM.

For `COC(=O)[C@@]1(Cc2ccc(O)c(C[C@H](O)C(C)(C)O)c2)OC(=O)C(OC)=C1c1ccc(O)cc1`, the inhibition at 100 µM [1] was 73.4%, the IC50 [2] was 67.2 µM and the CC50 at 48 h [3] was > 100 µM.

`COC(=O)[C@@]1(Cc2ccc3c(c2)C[C@H](O)C(C)(C)O3)OC(=O)C(OC)=C1c1ccc(O)cc1` showed an inhibition at 100 µM [1] of 84.8%, an IC50 [2] of 48 µM and a CC50 at 48 h [3] of 93 µM.

In the case of `Nc1ccn([C@@H]2CS[C@H](CO)O2)c(=O)n1` [LAMIVUDINE], the IC50 [2] is reported as 0.1 µM.

In the case of `Cc1c(O)c(O)c2c(c1C=O)[C@@H]1O[C@H](O2)c2c(C)c(O)c(O)c(O)c2C1=O`, the inhibition at 100 µM [1] is reported as 99.9%, the IC50 [2] is reported as 6.6 µM and the CC50 at 48 h [3] is reported as > 100 µM.

For `CC(C)=CCC/C(=C/CC/C(C)=C/CC/C(C)=C/C[C@]1(O)C(=O)c2c(O)cc(C)c3c(O)c(C)c(O)c(c23)C1=O)CO`, the inhibition at 100 µM [1] was 100%, the IC50 [2] was 4.5 µM and the CC50 at 48 h [3] was > 100 µM.

With `O=C1O[C@H](Cc2ccc(O)cc2)C(c2ccc(O)cc2)=C1O` the inhibition at 100 µM [1] was 62.2%, the IC50 [2] was 54.2 µM and the CC50 at 48 h [3] was > 100 µM.

For `O=C1O/C(=C\c2ccc(O)cc2)C(O)=C1c1ccc(O)c(O)c1`, the inhibition at 100 µM [1] was 74.8%, the IC50 [2] was 72.4 µM and the CC50 at 48 h [3] was > 100 µM.

For `CC1=C(C)[C@H]2[C@H](Cc3ccccc3)NC(=O)[C@]23OC(=O)/C=C/[C@@](C)(O)C[C@@H](C)C/C=C/[C@H]3[C@@H]1O` [CYTOCHALASIN Z9], the inhibition at 100 µM [1] was 98.7%, the IC50 [2] was 14.4 µM and the CC50 at 48 h [3] was > 100 µM.

Compound `CC1=C(C)[C@H]2[C@H](Cc3ccccc3)NC(=O)[C@@]2(O)[C@@H](/C=C/C[C@H](C)C(=O)[C@H](C)O)[C@@H]1O` [CYTOCHALASIN Z13] has an inhibition at 100 µM [1] of 44.9%.

In the case of `Cc1c(O)c(O)c(O)c(C=O)c1-c1cc2c(C=O)c(C)c(O)c(O)c2o1`, the inhibition at 100 µM [1] is reported as 94.7%, the IC50 [2] is reported as 20.2 µM and the CC50 at 48 h [3] is reported as > 100 µM.

`C=C1[C@@H](C)[C@H]2[C@H](Cc3ccccc3)NC(=O)[C@]23OC(=O)/C=C/[C@H](C)[C@H](O)[C@@H](C)C/C=C/[C@H]3[C@@H]1O` gave an inhibition at 100 µM [1] of 100%, an IC50 [2] of 25.8 µM and a CC50 at 48 h [3] of 95.1 µM.

Compound `COC(=O)[C@@]1(Cc2ccc(O)c(C[C@@H](O)C(C)(C)O)c2)OC(=O)C(OC)=C1c1ccc(O)cc1` has an inhibition at 100 µM [1] of 64.3%, an IC50 [2] of 82.3 µM and a CC50 at 48 h [3] of 94.3 µM.

In the case of `COC(=O)c1cc(O)cc(OC)c1C(=O)c1c(O)c(Cl)c(C)c(Cl)c1O` [DIHYDROGEODIN], the inhibition at 100 µM [1] is reported as 91.1%, the IC50 [2] is reported as 56.3 µM and the CC50 at 48 h [3] is reported as > 100 µM.

`C/C(=C\CC/C(C)=C/C[C@]1(O)C(=O)c2c(O)cc(C)c3c(O)c(C)c(O)c(c23)C1=O)CC/C=C(\CC[C@@H](O)C(C)(C)O)C(=O)O` showed an inhibition at 100 µM [1] of 96.8%, an IC50 [2] of 32.6 µM and a CC50 at 48 h [3] of 78.6 µM.

`CC1=C(C)[C@H]2[C@H](Cc3ccccc3)NC(=O)[C@]23OC(=O)C/C=C(/C)C(=O)[C@@H](C)C/C=C/[C@H]3[C@@H]1O` gave an inhibition at 100 µM [1] of 79.5%, an IC50 [2] of 28.9 µM and a CC50 at 48 h [3] of 70.8 µM.

With `COC(OC)C1CCC(C(C)(C)O)OC1CC/C(C)=C/CC/C(C)=C/C[C@]1(O)C(=O)c2c(O)cc(C)c3c(O)c(C)c(O)c(c23)C1=O` (stereo partly drawn) the inhibition at 100 µM [1] was 99.8%, the IC50 [2] was 2.4 µM and the CC50 at 48 h [3] was > 100 µM.

Work on `COC1=C(c2ccc(O)cc2)[C@@H](Cc2ccc(O)cc2)OC1=O` yielded an inhibition at 100 µM [1] of 72.8%, an IC50 [2] of 68.7 µM and a CC50 at 48 h [3] of 96.5 µM.

Compound `COC(=O)c1cc(O)cc(OC)c1C(=O)c1c(O)cc(C)cc1O` [SULOCHRIN] has an inhibition at 100 µM [1] of 53.8%.

In the case of `CC1=C(C)[C@H]2[C@H](Cc3ccccc3)NC(=O)[C@]23OC(=O)/C=C/[C@H](C)[C@H](O)[C@@H](C)C/C=C/[C@H]3[C@@H]1O`, the inhibition at 100 µM [1] is reported as 100%, the IC50 [2] is reported as 9.2 µM and the CC50 at 48 h [3] is reported as > 100 µM.

In the case of `COC(=O)[C@]1(Cc2ccc(O)cc2)OC(=O)C(O)=C1c1ccc(O)cc1`, the inhibition at 100 µM [1] is reported as 60.8%, the IC50 [2] is reported as 84.5 µM and the CC50 at 48 h [3] is reported as > 100 µM.

For `COc1cc(/C=C2\OC(=O)C(c3ccc(O)cc3)=C2O)cc(OC)c1O`, the inhibition at 100 µM [1] was 52.3%, the IC50 [2] was 43.7 µM and the CC50 at 48 h [3] was > 100 µM.

With `O=C1O/C(=C\c2ccc(O)c(O)c2)C(O)=C1c1ccc(O)cc1` the inhibition at 100 µM [1] was 72.3%, the IC50 [2] was 40 µM and the CC50 at 48 h [3] was > 100 µM.

In the case of `O=C1O/C(=C\c2ccc(O)cc2)C(O)=C1c1ccc(O)cc1`, the inhibition [1] is reported as “inactive”.

`O=C1Nc2ccc(Cl)cc2[C@@](C#CC2CC2)(C(F)(F)F)O1` [EFAVIRENZ] gave an IC50 [2] of 0.0004 µM.

For `COc1cc(O)cc(C(=O)O)c1Oc1cc(C)cc(O)c1C(=O)O`, the inhibition at 100 µM [1] was 25.5%.

For `COc1cc(/C=C2\OC(=O)C(c3ccc(O)cc3)=C2O)ccc1O`, the inhibition [1] was “inactive”.

With `COc1cc(/C=C2\OC(=O)C(c3ccc(O)cc3)=C2O)cc(O)c1O` the inhibition at 100 µM [1] was 69.8%, the IC50 [2] was 78.3 µM and the CC50 at 48 h [3] was > 100 µM.
